# Compounds with a hit are over-represented: about 2.4% of the library has one in this group of screens.
# CSN deneddyl inh – CSN deneddylation inhibition | AID 651999 | Purified CSN, SCF-Nedd8-OG deneddylation, fluorescence polarization | Q92905 | hit rate 0.38% among 360,000 | inhibition, % at 12.5 µM;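 active means pattern-corrected inhibition above about 35%, with an unprinted fluorescence ratio check between 0.5 and 1.5, limit read from the data, passing the limit was not always enough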
#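 Detection – fluorescence polarization · System – HEK293T-derived human Csn5 enzyme · Controls – substrate-only high control, full reaction low control · Timing – 90 min, room temperature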
# Rpn11 inh – Rpn11 (human) deubiquitinase inhibition | O00487 | human 26S proteasome, Ub4-pepOG fluorescence polarization; 20S core pre-blocked with epoxomicin | inhibition, % at 20 µM | hit rate 0.59% among 360,000;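 active means inhibition at 20 µM, scaled to each plate's controls, above about 33%, limit read from the data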
# HNF4A DNA FP – change in binding of human HNF4 alpha to DNA; P41235; HNF4a-FITC DNA binding, fluorescence polarization, 1 h; activity change, % at 10 µM; hit rate 0.3% among 360,000; AID 1224865; in the data active means activity change above about 30%, passing the limit was not always enough
# PREPL inhibitor – inhibits the human prolyl oligopeptidase-like enzyme. AID 2751. inhibition, % at 5.96 µM. Q4J6C6. hit rate 0.68% among 320,000. recombinant PREPL, fluorescence polarization activity-based probe; in the data active means inhibition above about 43%
# Target sequence (Q4J6C6 whole entry, looked up): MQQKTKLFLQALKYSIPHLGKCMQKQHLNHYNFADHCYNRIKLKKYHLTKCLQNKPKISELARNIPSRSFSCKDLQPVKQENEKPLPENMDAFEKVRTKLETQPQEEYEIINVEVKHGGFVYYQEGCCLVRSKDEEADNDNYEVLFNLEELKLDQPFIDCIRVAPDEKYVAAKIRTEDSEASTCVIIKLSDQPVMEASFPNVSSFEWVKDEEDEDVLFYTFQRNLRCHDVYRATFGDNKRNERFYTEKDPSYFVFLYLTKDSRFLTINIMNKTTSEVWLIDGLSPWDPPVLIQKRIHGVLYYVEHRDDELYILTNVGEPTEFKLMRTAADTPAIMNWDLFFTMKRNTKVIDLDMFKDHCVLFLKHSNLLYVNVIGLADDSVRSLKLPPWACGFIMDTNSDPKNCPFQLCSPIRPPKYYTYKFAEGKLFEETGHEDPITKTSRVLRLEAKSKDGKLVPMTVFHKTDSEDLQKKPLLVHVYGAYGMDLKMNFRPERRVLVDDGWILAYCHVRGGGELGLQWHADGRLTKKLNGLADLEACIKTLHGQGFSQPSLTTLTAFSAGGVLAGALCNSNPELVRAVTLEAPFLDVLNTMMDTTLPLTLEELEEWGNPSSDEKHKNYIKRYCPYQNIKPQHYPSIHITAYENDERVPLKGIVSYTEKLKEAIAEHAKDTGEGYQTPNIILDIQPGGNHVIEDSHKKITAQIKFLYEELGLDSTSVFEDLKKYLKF
# Tb MetRS inh – Trypanosoma brucei MetRS inhibition | purified T. brucei MetRS, ATP depletion, Kinase-Glo luminescence | inhibition, % at 11.9 µM | hit rate 0.4% among 360,000 | AID 624268;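 active means inhibition above a per-plate cutoff of the control wells' mean inhibition plus 3 SD, cut at about 5.5% in these data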
#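 Dosing: 11.9 µM compound single dose, 0.9% DMSO; Assay system: purified T. brucei MetRS enzyme; Measured by: Kinase-Glo luciferase luminescence reporting remaining unconsumed ATP; Schedule: 15 min plus 2 h at 25 °C.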
# Neddylation inh – inhibitors of human cullin neddylation. hit rate 0.58% among 360,000. TR-FRET cullin neddylation, biochemical. inhibition, % at 25 µM; in the data active means inhibition above about 36%
# Neddyl inh conf – cullin neddylation inhibition, confirmation; shares compounds with Neddylation inh; TR-FRET cullin neddylation biochemical assay; calls only at 25 µM; hit rate 13% among 1,800; in the data active means inhibition above about 40%;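 further: neddylation substrate is the cullin 1 ring ligase complex with SKP2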
# Numbers stand for hits; i = inactive; nt = no result given; + = active, no number.
SMILES,CSN deneddyl inh,Rpn11 inh,HNF4A DNA FP,PREPL inhibitor,Tb MetRS inh,Neddylation inh,Neddyl inh conf
CCCC#Cc1ccc2c(c1)COc1c3ccccc3nn1-2,i,i,i,i,i,i,nt
CC(C)(C)OC(=O)CC[C@@H](C(=O)N1CCN(C(=O)OC(C)(C)C)CC1)n1cc(C(Cc2ccc(O)cc2)NC(=O)OC(C)(C)C)nn1 (stereo partly specified),i,i,i,i,i,i,nt
CCCNC(=O)c1ccc(N2CCC3(CC2)CC(c2ccccc2)=NO3)c(NC(=O)c2ccco2)c1,i,i,i,i,i,i,nt
CCN(CC)c1ccc(S(=O)(=O)N2CCOCC2)cc1NC(=O)COC(=O)/C=C/c1ccc(O)c(OC)c1,i,i,i,nt,i,32,i
Nc1nc(SCc2ccccn2)c2ncn(C3OC(CO)C(O)C3O)c2n1 (stereo unspecified),i,i,i,nt,i,i,nt
Cc1cccc(C)c1NC(=O)NCCSc1snnc1C,35,i,i,i,i,i,nt
CCN(CC)C(=O)CSc1ncccc1-c1nc2ccccc2[nH]1,i,i,i,i,i,43,i
CCOC(=O)C1CCN(c2cc(=O)n(C3CCCCC3)c(=O)[nH]2)CC1,i,i,40,i,i,i,nt
Nc1nnc(-c2ccccc2Cl)s1,i,i,i,i,i,i,nt
O=c1[nH]cnc2c1ncn2C1CCC(CO)O1 (stereo unspecified),i,i,i,nt,i,i,nt
COc1cc(C2C(C#N)=C(N)Oc3n[nH]c(C)c32)cc2c1OCO2 (stereo unspecified),i,i,i,i,i,i,nt
CC(=O)Nc1ccc(C(=O)COC(=O)CCN2C(=O)C3CC=CCC3C2=O)cc1 (stereo unspecified),i,i,i,i,i,58,i
Cn1nnnc1SCc1nc2scc(-c3ccccc3)c2c(=O)[nH]1,i,i,i,i,i,i,nt
COC(OC)C1Nc2ccccc2C(=O)N1c1ccc(F)cc1 (stereo unspecified),i,i,i,nt,i,43,nt
O=c1[nH]c(-c2ccccc2)ncc1OCc1ccccc1,i,i,i,nt,i,i,nt
CCOC(=O)C1CCN(c2nc3ccccc3nc2C(C#N)C(=O)OC(C)C)CC1 (stereo unspecified),45,nt,i,i,i,nt,nt
CC(C)CN1C(=O)NC(NC(=O)c2ccco2)(C(F)(F)F)C1=O (stereo unspecified),i,i,39,i,i,i,nt
Cc1nnsc1SCCNC(=O)c1c(F)cccc1F,i,i,i,i,i,i,nt
Cc1ccc(-n2nc(C)c(/C=N/n3c(C)n[nH]c3=S)c2Cl)cc1,i,i,i,i,i,46,i
O=C(Cn1ccc(NC(=O)OCc2ccccc2)nc1=O)NCCN1CCOCC1,i,i,i,i,i,i,nt
COc1ccc(-c2cc(C(F)(F)F)nc(-n3ccnc3)n2)cc1,i,i,i,i,i,45.1,i
CCC/C=C/c1ccc(CN2C(C(C)C)C(=O)N(Cc3cn(Cc4ccco4)nn3)CCS2(=O)=O)cc1 (stereo unspecified),i,i,i,nt,i,i,nt
O=C(CN1c2cccc3cccc(c23)S1(=O)=O)N1CCN(c2ccc(F)cc2)CC1,i,i,i,i,i,i,nt
COc1ccc(/C=C2\SC(=O)N(CC(=O)NC3CCS(=O)(=O)C3)C2=O)cc1 (stereo unspecified),i,i,i,i,i,i,nt
COc1cccc2cc(CC(=O)c3ccccc3)c(=O)oc12,i,i,i,i,i,i,nt
SMILES,CSN deneddyl inh,Rpn11 inh,HNF4A DNA FP,PREPL inhibitor,Tb MetRS inh,Neddylation inh,Neddyl inh conf
COc1ccc2cc3cc(C(=O)N4CCCC(C)C4)oc3nc2c1 (stereo unspecified),i,i,i,i,i,45.0,i
COc1ccccc1Nc1cc(C)nc2c(C)ccc([N+](=O)[O-])c12,i,i,i,i,i,45,i
CCCS(=O)(=O)NC(=O)C1(C)CCCN(C(=O)c2c(OC)cccc2OC)C1 (stereo unspecified),i,i,i,nt,i,i,nt
COc1cc(-c2nnc(CSc3nnc(Nc4ccc(C(C)C)cc4)s3)o2)cc(OC)c1OC,i,i,i,i,i,42.8,i
Cc1sc2nc(-c3cccnc3)[nH]c(=O)c2c1-c1ccccc1,i,i,i,i,i,42,i
O=C1N/C(=C\c2ccc(N3CCOCC3)c(F)c2)C(=O)N1Cc1ccccc1,i,i,i,i,i,i,nt
COc1ccc(CN2C[C@@H](CO)O[C@@H](n3cnc4c(NCCO)ncnc43)C2)cc1,i,i,i,nt,i,i,nt
C=CCN1C(=O)C(CC(=O)O)S/C1=N/N=C/c1ccc(N(CC)CC)cc1 (stereo unspecified),i,i,i,i,i,43,+
O=C(NCCc1ccccc1)c1ccc(-c2cccnc2)c2ccoc12,i,i,i,nt,i,i,nt
Cc1cc(N/N=C/c2ccc(N(C)C)cc2)c2ccccc2n1,i,i,i,i,i,nt,nt
CCc1ccc2c(c1)C(=O)C[C@]1(CCC[C@H](C)C1)O2,i,i,i,i,i,26,i
Cc1ccc2c(c1)c1c3n2CCN(C(=O)C2CC2)C3CCC1 (stereo unspecified),i,i,i,i,i,45,i
O=C(c1ccco1)N1N=C(c2cccs2)CC1c1ccccc1O (stereo unspecified),i,i,i,i,i,54,nt
Nc1c(C(=O)Nc2ccccc2)c2nc3ccccc3nc2n1CCCN1CCOCC1,i,i,i,i,i,57,+
COCCn1nnnc1C(C(C)C)N(Cc1ccccc1)Cc1cc2cc(OC)ccc2[nH]c1=O (stereo unspecified),i,i,i,nt,i,nt,nt
CCc1cc(C(c2ccc(OC)c(OC)c2)N2CCOCC2)c(NC(=O)c2ccccc2)s1 (stereo unspecified),i,i,i,i,i,52.6,i
O=C(CSc1ccc(F)cc1)NCC1(N2CCOCC2)CCCCC1,i,i,i,i,i,i,nt
CCOc1ccccc1CNc1ccc(N2CCOCC2)c(C(=O)O)c1,i,i,i,i,i,41,i
Cc1cccc(C)c1-n1nnnc1-c1nc2ccccc2[nH]c1=O,i,nt,i,nt,i,i,nt
CN(C)CCCNS(=O)(=O)c1ccc(NC2CCCCCC2)c([N+](=O)[O-])c1,i,i,i,i,i,i,nt
COc1ccc(CCNS(=O)(=O)c2ccc(Br)cc2)cc1OC,i,i,i,i,i,i,nt
O=C1CC2(CCCCC2)Oc2ccc(Cl)cc21,i,i,i,i,i,28,i
CCCc1ccc2oc(C(=O)N3CCN(CCC(N)=O)CC3)c(C)c2c1,i,i,i,i,i,i,nt
Cc1cc(C(=O)CCC(=O)N(C)CC(=O)Nc2c(Cl)cccc2Cl)c(C)s1,90,i,i,i,i,i,nt
O=C(CCCc1c[nH]c2ccccc12)N1CCN(c2ccc(N3CCOCC3)nn2)CC1,i,i,i,i,i,43.7,+
